Sampled rows, rich in hits. Any-hit rate of the full collection: about 4.6%.
TAAR1 agonist: agonists of human TAAR1 | activation, % at 3 µM | Q96RJ0 | 0.99% of 360,000 active | CHO RD-HGA16 TAAR1, Fluo-8 calcium fluorescence; vehicle wells 0%, saturating PEA agonist 100%;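 active = activation above the mean activation of all test compounds in the run plus 3 SD, cut at about 38% in these data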
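Signal – calcium-sensitive Fluo-8 signal, excitation 470-495, emission 515-575 nm · System – RD-HGA16 (CHO) cells co-expressing Gα16 and hTAAR1 · Incubation – 17-24 h seeding, 75 min 37 °C dye, 30 min RT · Compound dosing – 3 µM single concentration · Repeats – no replicates (n 1)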
TAAR1 antag: human TAAR1 antagonism. Q96RJ0. CHO RD-HGA16 TAAR1, Fluo-8 calcium fluorescence, antagonist. inhibition, % at 3 µM. 1.5% of 360,000 active. AID 624466;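 active = inhibition above a per-plate cutoff, the mean inhibition of test compounds on that plate plus 3 SD, cut at about 49% in these data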
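Test system: RD-HGA16 CHO cells with stable hTAAR1 and Gα16 / Probe or stimulus: EC80 β-phenethylamine stimulus / Times: seeding 17-24 h prior, 75-min 37 °C, 30-min RT dye loading / Detection: Fluo-8 calcium-sensitive fluorescence / Read-out basis: % inhibition scaled between DMSO and EC80 PEA controls / Repeats: singlicate, one well per test compound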
CHO parental Ca: counter-screen: ATP calcium response change in parental CHO cells | parental CHO-K1, ATP-induced calcium, Fluo-8 fluorescence | inhibition, % at 5.6 µM | 0.63% of 330,000 active | AID 463079;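 active = inhibition above that plate's mean sample inhibition plus 3 SD, cut at about 26% in these data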
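Material – parental CHO cells · Reagent – ATP stimulus · Compound – single nominal dose of 5.6 µM per compound · Detection – Fluo-8 fluorescence · Read-out basis – percent inhibition of calcium signal · Controls – ATP-challenged DMSO wells low, unchallenged DMSO wells high · Repeats – no replicates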
GPR7 antag: blocks human GPR7 receptor signaling; P48145; GPR7-expressing cells, fluorescence antagonist assay; inhibition, % at 4.4 µM; 1.1% of 290,000 active; AID 1861; in the data active = inhibition above about 16%, passing the limit was not always enough;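 also: cells stimulated with the agonist NPW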
OX1R antag-1: human HCRTR1 antagonism; CHO/OX1R cells, Fluo-8 calcium fluorescence, orexin A; inhibition, % at 5 µM; 0.43% of 330,000 active; AID 434989;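 active = inhibition above its plate's threshold, mean inhibition of all tested compounds on the plate plus 3 SD, cut at about 37% in these data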
Target sequence (O43613 whole entry, looked up): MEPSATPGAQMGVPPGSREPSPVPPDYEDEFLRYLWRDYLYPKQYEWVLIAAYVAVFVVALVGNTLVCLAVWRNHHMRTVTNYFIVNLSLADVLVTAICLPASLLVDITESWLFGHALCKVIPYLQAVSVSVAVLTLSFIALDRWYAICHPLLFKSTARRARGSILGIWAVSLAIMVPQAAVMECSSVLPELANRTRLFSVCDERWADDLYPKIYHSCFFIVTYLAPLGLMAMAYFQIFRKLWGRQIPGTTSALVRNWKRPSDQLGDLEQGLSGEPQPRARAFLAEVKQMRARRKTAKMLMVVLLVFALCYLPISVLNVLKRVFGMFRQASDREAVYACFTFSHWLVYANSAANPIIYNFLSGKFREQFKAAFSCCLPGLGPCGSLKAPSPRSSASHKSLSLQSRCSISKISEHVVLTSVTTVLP
OX1R antag-2: OX1R (human) antagonism. 1.8% of 330,000 active. O43613. inhibition, % at 6.6 µM. OX1R-expressing cells, FRET antagonist read-out; in the data active = inhibition mostly above about 38%, no sharp cut-off; inactive = mostly below about 40%
TAAR1 ag conf: confirmation of human TAAR1 agonists. 82% of 2,400 active. activation, % at 3 µM. CHO RD-HGA16 TAAR1, Fluo-8 calcium fluorescence; scaled: DMSO 0%, maximal phenethylamine 100%. shares compounds with TAAR1 agonist;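 active = activation above a cutoff set at the run's mean compound activation plus 3 SD, cut at about 39% in these data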
Ga16 ag counter: nonselective agonist in parental cells, TAAR1 agonist counter-screen. CHO-Ga16 parental, Fluo-8 calcium fluorescence; normalized to maximal ATP response, DMSO zero. 50% of 2,400 active. AID 651787. shares compounds with TAAR1 agonist. activation, % at 3 µM;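 active = activation above the run cutoff, the mean activation over all tested wells plus 3 SD, cut at about 12% in these data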
TAAR1 desens: counter-screen for human TAAR1 agonists: agonists that desensitize TAAR1 | 46% of 2,400 active | inhibition, % at 3 µM | CHO RD-HGA16 hTAAR1, Fluo-8 calcium, beta-PEA response inhibition | shares compounds with TAAR1 agonist;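 active = inhibition above the run cutoff, the mean inhibition of all test compounds plus 3 SD, cut at about 49% in these data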;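 also: beta-PEA stimulus applied at its EC80; loss of beta-PEA calcium signal after compound pretreatment read as receptor desensitization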
Ga16 nonsel ant: counter-screen for TAAR1 agonists: nonselective Ga16 antagonists; CHO-Ga16 ATP-induced calcium, Fluo-8 fluorescence; 39% of 2,400 active; inhibition, % at 3 µM; shares compounds with TAAR1 agonist;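 active = inhibition above the plate's mean compound inhibition plus 3 SD, computed per plate, cut at about 22% in these data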
Numbers stand for hits.

For COc1ccc2oc(=O)c(-c3nnc(NCc4ccco4)s3)cc2c1 the results were TAAR1 agonist inactive, TAAR1 antag inactive, CHO parental Ca inactive, GPR7 antag inactive, OX1R antag-1 inactive and OX1R antag-2 inactive.
Screening CN1C(C(=O)NCCc2cccs2)CC2Cn3c(nc4cc5ccccc5cc43)C21 (stereo not given) returned TAAR1 agonist 78, TAAR1 antag 51, CHO parental Ca inactive, OX1R antag-1 inactive, OX1R antag-2 inactive, TAAR1 ag conf 92, Ga16 ag counter 15, TAAR1 desens 83 and Ga16 nonsel ant inactive.
`O=C(Nc1cccnc1)C1CCC(CNS(=O)(=O)c2cccc3nsnc23)CC1` (stereo not given) gave TAAR1 agonist inactive, TAAR1 antag inactive, CHO parental Ca inactive, GPR7 antag inactive, OX1R antag-1 inactive and OX1R antag-2 inactive.
Screening CCOC(=O)C1=C[C@@H](C(C)(C)C)N(S(=O)(=O)c2ccc(C)cc2)[C@H]1c1cccc(Cl)c1 returned TAAR1 agonist inactive and TAAR1 antag inactive.
For NC(N)=N/N=C/c1ccccc1 the results were TAAR1 agonist 63, TAAR1 antag 89, CHO parental Ca inactive, GPR7 antag inactive, OX1R antag-1 inactive, OX1R antag-2 inactive, TAAR1 ag conf 91, Ga16 ag counter inactive, TAAR1 desens 94 and Ga16 nonsel ant inactive.
CCOC(=O)CC1C(=O)NCCN1C(=O)c1ccc(Cl)cc1Cl (stereo not given) was read as TAAR1 agonist 73, TAAR1 antag inactive, CHO parental Ca inactive, GPR7 antag inactive, OX1R antag-1 inactive, OX1R antag-2 inactive, TAAR1 ag conf inactive, Ga16 ag counter inactive, TAAR1 desens inactive and Ga16 nonsel ant inactive.
`CCn1ncc([N+](=O)[O-])c1C(=O)N1CCc2ccccc2C1` gave TAAR1 agonist 42, TAAR1 antag inactive, CHO parental Ca inactive, GPR7 antag inactive, OX1R antag-1 inactive, OX1R antag-2 inactive, TAAR1 ag conf inactive, Ga16 ag counter inactive, TAAR1 desens inactive and Ga16 nonsel ant inactive.
Screening CC(OC(=O)C1CC1C)C(=O)Nc1ccc(Cl)cn1 (stereo not given) returned TAAR1 agonist inactive and TAAR1 antag inactive.
CC(Nc1ccnc2cc(Cl)ccc12)c1ccc(S(N)(=O)=O)cc1 (stereo not given) was read as TAAR1 agonist 53, TAAR1 antag inactive, CHO parental Ca inactive, GPR7 antag inactive, OX1R antag-1 inactive, OX1R antag-2 inactive, TAAR1 ag conf 69, Ga16 ag counter inactive, TAAR1 desens 51 and Ga16 nonsel ant inactive.
Screening c1ccc2c(CC3=NCCN3)cccc2c1 returned TAAR1 agonist 96.8, TAAR1 antag 74.4, CHO parental Ca inactive, GPR7 antag inactive, OX1R antag-1 inactive, OX1R antag-2 inactive, TAAR1 ag conf 95.3, Ga16 ag counter inactive, TAAR1 desens 90.4 and Ga16 nonsel ant inactive.
`CNC(=O)C[C@H]1C(=O)N(CCc2ccccc2)C[C@@H]1c1ccc(OC)cc1` gave TAAR1 agonist 42, TAAR1 antag inactive, TAAR1 ag conf 76, Ga16 ag counter inactive, TAAR1 desens inactive and Ga16 nonsel ant inactive.
COc1ccc(Cn2c(-c3ccc(C)cc3)nc3c(c(=O)c4ccccc4n3C)c2=O)cc1 was read as TAAR1 agonist 91, TAAR1 antag 58, CHO parental Ca inactive, GPR7 antag inactive, OX1R antag-1 inactive, OX1R antag-2 inactive, TAAR1 ag conf 85, Ga16 ag counter 53, TAAR1 desens 68 and Ga16 nonsel ant 42.
`CCOc1ccc(NS(=O)(=O)c2ccc(C(=O)N(C)CC(=O)Nc3ccccc3Br)cc2)cc1` gave TAAR1 agonist inactive and TAAR1 antag inactive.
COc1ccccc1CCn1cnc(-c2ccccc2OC)c1C(C)C was read as TAAR1 agonist 52, TAAR1 antag inactive, TAAR1 ag conf 79, Ga16 ag counter inactive, TAAR1 desens 60 and Ga16 nonsel ant inactive.
CC1CCC(n2c(=S)[nH]c3ccccc3c2=O)CC1 (stereo not given) was read as TAAR1 agonist inactive, TAAR1 antag inactive, CHO parental Ca inactive, GPR7 antag inactive, OX1R antag-1 inactive and OX1R antag-2 inactive.
`C=CCN1CN(CCc2ccccc2)CNC1=S` gave TAAR1 agonist 55, TAAR1 antag inactive, CHO parental Ca inactive, GPR7 antag inactive, OX1R antag-1 inactive, OX1R antag-2 inactive, TAAR1 ag conf 81, Ga16 ag counter 15, TAAR1 desens inactive and Ga16 nonsel ant inactive.
CCOC(=O)c1c(NC(=O)CSc2nc3cc(Cl)ccc3s2)sc(C(C)=O)c1C was read as TAAR1 agonist inactive, TAAR1 antag inactive, CHO parental Ca inactive, GPR7 antag inactive, OX1R antag-1 inactive and OX1R antag-2 inactive.
`Cc1ccc(-c2cc(N)n(Cc3ccc(Cl)cc3)n2)cc1` gave TAAR1 agonist inactive, TAAR1 antag inactive, CHO parental Ca inactive, GPR7 antag inactive, OX1R antag-1 inactive and OX1R antag-2 inactive.
COC(=O)[C@@]12C[C@@H](CC(=O)NCc3ccccc3)C(=O)N(Cc3ccc4c(c3)OCO4)C1=CCC(C)(C)C2 was read as TAAR1 agonist inactive and TAAR1 antag inactive.
`O=C(Nc1ccccc1)c1ccccc1OCc1ccc(S(=O)(=O)N2CCOCC2)cc1` gave TAAR1 agonist inactive, TAAR1 antag inactive, CHO parental Ca inactive, GPR7 antag inactive, OX1R antag-1 inactive and OX1R antag-2 inactive.
CCC(C)(C)C(=O)Nc1ncc(S(=O)(=O)c2ccc([N+](=O)[O-])cc2)s1 was read as TAAR1 agonist 104, TAAR1 antag inactive, CHO parental Ca inactive, GPR7 antag inactive, OX1R antag-1 inactive, OX1R antag-2 inactive, TAAR1 ag conf 76, Ga16 ag counter 52, TAAR1 desens 52 and Ga16 nonsel ant 41.

Assay outcomes deposited in PubChem by The Scripps Research Institute Molecular Screening Center.
